Calls of active or inactive are those of the source. No cut-off for these calls is given here.
Columns and labels:
Staphylococcus aureus [1] = assay: Bactericidal activity against Staphylococcus aureus ATCC 29213 after 20 to 24 hrs; format: functional; conditions: read-out: MBC99.9
In short: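 MBC: wells showing little or no turbidity in the broth microdilution MIC assay were plated (20 µL) on agar and incubated 20-24 h at 37 °C. MBC is the lowest concentration giving no colonies.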

Staphylococcus aureus [2] = assay: Bactericidal activity against Staphylococcus aureus ATCC 29213 preincubated with 50% sheep plasma at 512 ug/ml for 3 to 6 hrs followed by compound serial dilution and subsequent bacterial inoculation measured after 20 to 24 hrs; format: functional; conditions: read-out: MBC99.9
In short: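 Compound at 512 µg/mL in 50% water/50% sheep plasma, preincubated at 37 °C for 0, 3 or 6 h. Then serially diluted (256-4 µg/mL) and combined 50:150 µL with S. aureus at 10⁵ CFU/mL, 37 °C for 20-24 h. MBC determined by plating; three parallel samples.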

Staphylococcus aureus [3] = assay: Antibacterial activity against Staphylococcus aureus ATCC 29213 after 16 to 20 hrs by broth microdilution method; format: functional
In short: (§1)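 Broth microdilution per CLSI. Bacteria grown 4-6 h (about 10⁸ CFU/mL), then diluted to about 10⁶ CFU/mL. Medium: Mueller-Hinton broth, except Luria-Bertani broth for E. coli. Compounds in sterile water, twofold series 256-0.5 µg/mL, mixed 1:1 with inoculum, 37 °C for 16-20 h. MIC is the lowest concentration without visible growth. Duplicate wells; experiment repeated at least twice.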

Escherichia coli [4] = assay: Antibacterial activity against Escherichia coli ATCC 25922 after 16 to 20 hrs by broth microdilution method; format: functional; in short: as §1
Salmonella enterica = assay: Antibacterial activity against Salmonella enterica ATCC 13076 after 16 to 20 hrs by broth microdilution method; format: functional; in short: as §1
[5] = Hemolytic activity in sheep RBC after 1 hr; format: ADME, cell-based, Ovis aries, Erythrocyte; conditions: sheep red blood cells (erythrocytes)
In short: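 Sheep red blood cells (150 µL suspension) mixed with 50 µL of compound dilutions (5120-10 µg/mL), 1 h at 37 °C, then centrifuged. Supernatant read at 540 nm. Percent hemolysis calculated relative to RBC-only control (0%) and 0.1% Triton X-100 (100%).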

Staphylococcus aureus [6] = assay: Antibacterial activity against methicillin-resistant Staphylococcus aureus clinical isolate 1105183 cono7 after 16 to 20 hrs by broth microdilution method; format: functional
In short: (§2)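 CLSI broth microdilution in Mueller-Hinton broth. A 4-6 h culture was diluted to about 10⁶ CFU/mL and mixed 1:1 with compound dilutions prepared at 256 to 0.5 µg/mL from aqueous stocks. Plates were incubated at 37 °C for 16-20 h and read visually for MIC. Each concentration was run in duplicate, and the experiment was repeated at least twice. Vancomycin and meropenem were comparators.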

Staphylococcus aureus [7] = assay: Antibacterial activity against methicillin-resistant Staphylococcus aureus clinical isolate 1-may after 16 to 20 hrs by broth microdilution method; format: functional; in short: as §2
Klebsiella pneumoniae [8] = assay: Antibacterial activity against drug-resistant carbapenemase producing Klebsiella pneumoniae clinical isolate KP-13-45 after 16 to 20 hrs by broth microdilution method; format: functional; in short: as §2
Klebsiella pneumoniae [9] = assay: Antibacterial activity against drug-resistant carbapenemase producing Klebsiella pneumoniae clinical isolate KP-14-3 after 16 to 20 hrs by broth microdilution method; format: functional; in short: as §2
Klebsiella pneumoniae [10] = assay: Antibacterial activity against drug-resistant carbapenemase producing Klebsiella pneumoniae clinical isolate KP-14-1 after 16 to 20 hrs by broth microdilution method; format: functional; in short: as §2
Klebsiella pneumoniae [11] = assay: Antibacterial activity against drug-resistant carbapenemase producing Klebsiella pneumoniae clinical isolate KP-13-54 after 16 to 20 hrs by broth microdilution method; format: functional; in short: as §2
Klebsiella pneumoniae [12] = assay: Antibacterial activity against drug-resistant carbapenemase producing Klebsiella pneumoniae clinical isolate EC-13-23 after 16 to 20 hrs by broth microdilution method; format: functional; in short: as §2
Klebsiella pneumoniae [13] = assay: Antibacterial activity against drug-resistant carbapenemase producing Klebsiella pneumoniae clinical isolate KP-14-5 after 16 to 20 hrs by broth microdilution method; format: functional; in short: as §2
Klebsiella pneumoniae [14] = assay: Antibacterial activity against drug-resistant carbapenemase producing Klebsiella pneumoniae clinical isolate KP-13-55 after 16 to 20 hrs by broth microdilution method; format: functional; in short: as §2
Escherichia coli [15] = assay: Antibacterial activity against drug-resistant NDM1 producing Escherichia coli clinical isolate Ecl-14-56 after 16 to 20 hrs by broth microdilution method; format: functional; in short: as §2
Escherichia coli [16] = assay: Antibacterial activity against drug-resistant NDM1 producing Escherichia coli clinical isolate CF-13-61 after 16 to 20 hrs by broth microdilution method; format: functional; in short: as §2
Staphylococcus aureus [17] = assay: Disruption of 24 hrs cultured Staphylococcus aureus ATCC 29213 biofilm assessed as cell viability in biofilm at 2 ug/ml after 24 hrs by crystal violet staining-based assay (reference value: 15.96 log10CFU/ml); format: functional
Staphylococcus aureus [18] = assay: Disruption of 24 hrs cultured Staphylococcus aureus ATCC 29213 biofilm assessed as cell viability in biofilm at 16 ug/ml after 24 hrs by crystal violet staining-based assay (reference value: 15.96 log10CFU/ml); format: functional
Staphylococcus aureus [19] = assay: Disruption of 24 hrs cultured Staphylococcus aureus ATCC 29213 biofilm assessed as cell viability in biofilm at 32 ug/ml after 24 hrs by crystal violet staining-based assay (reference value: 15.96 log10CFU/ml); format: functional
Staphylococcus aureus [20] = assay: Disruption of 24 hrs cultured Staphylococcus aureus ATCC 29213 biofilm assessed as cell viability in biofilm at 128 ug/ml after 24 hrs by crystal violet staining-based assay (reference value: 15.96 log10CFU/ml); format: functional
Staphylococcus aureus [21] = assay: Disruption of 24 hrs cultured Staphylococcus aureus ATCC 29213 biofilm assessed as decrease in cell viability in biofilm after 24 hrs by crystal violet staining-based assay; format: functional, organism-based
Staphylococcus aureus [22] = assay: Bactericidal activity against methicillin-resistant Staphylococcus aureus in presence of 50% sheep serum after 20 to 24 hrs; format: functional; conditions: read-out: MBC99.9
In short: (§3)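 MRSA at 10⁵ CFU/mL in 50% MHB plus 50% sheep serum, plasma or defibrinated blood; serum and plasma were obtained by centrifugation at 3,500 rpm for 10 min. Aqueous dilutions prepared at 512-4 µg/mL were added 1:3 to the suspension and incubated for 20-24 h at 37 °C. Well contents (20 µL) were plated on MHA for 20-24 h, and MBC was the concentration giving no colonies.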

Staphylococcus aureus [23] = assay: Bactericidal activity against methicillin-resistant Staphylococcus aureus in presence of 50% sheep blood after 20 to 24 hrs; format: functional; conditions: read-out: MBC99.9; in short: as §3
Staphylococcus aureus [24] = assay: Ratio of MBC99.9 for methicillin-resistant Staphylococcus aureus in presence of 50% sheep serum to MBC99.9 for methicillin-resistant Staphylococcus aureus ATCC 29213 in presence of 50% sheep plasma; format: functional; in short: as §3
Staphylococcus aureus [25] = assay: Induction of cytoplasmic membrane depolarization in Staphylococcus aureus ATCC 29213 at 10 to 20 ug/ml measured every 2 mins for 12 mins by DiSC35 dye-based fluorescence assay; format: functional, organism-based
In short: (§4)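 Mid-log cells (~10⁸ CFU/mL) were suspended in PBS (S. aureus) or HEPES/glucose/KCl with EDTA (E. coli). They were preloaded with DiSC3(5) for 30 min (S. aureus) or 40 min (E. coli), and baseline fluorescence was read for 8 min. Compound was added to 20 µg/mL final, and fluorescence (ex 622/em 670 nm) was read every 2 min for 12 min. Water served as control.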

Escherichia coli [26] = assay: Induction of cytoplasmic membrane depolarization in Escherichia coli ATCC 25922 at 10 to 20 ug/ml measured every 2 mins for 12 mins by DiSC35 dye-based fluorescence assay; format: functional, organism-based; in short: as §4

For `CCCCCCCC[N+](C)(C)CC(=O)Nc1ccc(C(=O)/C=C/c2ccccc2F)cc1.[Cl-]`, the MBC (Staphylococcus aureus [1]) was 8 µg/mL, the MBC (Staphylococcus aureus [2]) was 16 µg/mL and the MIC (Staphylococcus aureus [3]) was 0.5 µg/mL. The MIC (Escherichia coli [4]) was 2 µg/mL, the MIC (Salmonella enterica) was 4 µg/mL and the HC50 at 1 h [5] was 137 µg/mL. For the same compound, the MIC (Staphylococcus aureus [6]) was 1 µg/mL, the MIC (Staphylococcus aureus [7]) was 1 µg/mL and the MIC (Klebsiella pneumoniae [8]) was 4 µg/mL. For the same compound, the MIC (Klebsiella pneumoniae [9]) was 8 µg/mL, the MIC (Klebsiella pneumoniae [10]) was 8 µg/mL and the MIC (Klebsiella pneumoniae [11]) was 4 µg/mL. It also gave an MIC (Klebsiella pneumoniae [12]) of 4 µg/mL, an MIC (Klebsiella pneumoniae [13]) of 4 µg/mL and an MIC (Klebsiella pneumoniae [14]) of 16 µg/mL. It also gave an MIC (Escherichia coli [15]) of 4 µg/mL, an MIC (Escherichia coli [16]) of 4 µg/mL and an Activity (Staphylococcus aureus [17]) of 13.93 log10CFU/ml. The Activity (Staphylococcus aureus [18]) was 10.95 log10CFU/ml, the Activity (Staphylococcus aureus [19]) was 9.59 log10CFU/ml and the Activity (Staphylococcus aureus [20]) was 8.95 log10CFU/ml. The Activity (Staphylococcus aureus [21]) was “Dose-dependent effect”, the MBC (Staphylococcus aureus [22]) was 32 µg/mL and the MBC (Staphylococcus aureus [23]) was 128 µg/mL. For the same compound, the Ratio (Staphylococcus aureus [24]) was 2, the Activity (Staphylococcus aureus [25]) was “Active” and the Activity (Escherichia coli [26]) was “Active”.
